The text below walks through data of ChEMBL document CHEMBL3046951, “Volatile constituents from the leaves of Callicarpa japonica Thunb. and their antibacterial activities” (2004).

Holding throughout (type): functional
The test system of assay [1] is Salmonella typhimurium. The assay can be described thus: Antimicrobial activity against Salmonella enterica subsp. enterica serovar Typhimurium ATCC 14028 assessed as growth inhibition rate at 1.2 mg/l after 72 hr by spectrophotometry. The conditions noted are these: ATCC 14028, 72 h, read-out: GI. The method in brief:
(§1)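 Authentic volatiles (>95% purity; 2,4-heptadienal 90%) tested against 18 h subcultures. Growth media: E. coli O157:H7 and S. aureus in tryptic soy broth at 37 °C; L. monocytogenes in tryptic soy broth at 30 °C; V. parahaemolyticus in tryptic soy broth + 3% NaCl at 37 °C; S. typhimurium in nutrient broth at 30 °C. Bioscreen C OD every 24 h for 72 h versus 10% Tween 80 control.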

Assay [2] has as its system Vibrio parahaemolyticus. The assay can be described thus: Antimicrobial activity against Vibrio parahaemolyticus ATCC 33844 assessed as growth inhibition rate at 1.2 mg/l after 72 hr by spectrophotometry. To be noted: ATCC 33844, 72 h, read-out: GI. The method in brief:
as §1

Assay [3] concerns Listeria monocytogenes. The assay can be described thus: Antimicrobial activity against Listeria monocytogenes ATCC 19111 assessed as growth inhibition rate at 1.2 mg/l after 72 hr by spectrophotometry. To be noted: ATCC 19111, 72 h, read-out: GI. The gist of the method: as §1
In assay [4] the test system is Escherichia coli. The assay can be described thus: Antimicrobial activity against Escherichia coli O157:H7 ATCC 43894 assessed as growth inhibition rate at 1.2 mg/l after 72 hr by spectrophotometry. To be noted: O157:H7 ATCC 43894, 72 h, read-out: GI.
Assay [5] concerns Bacillus cereus. The assay can be described thus: Antimicrobial activity against Bacillus cereus ATCC 11778 assessed as growth inhibition rate at 1.2 mg/l after 72 hr by spectrophotometry. To be noted: ATCC 11778, 72 h, read-out: GI. The method in brief:
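Pure volatile compounds (>95% purity; 2,4-heptadienal 90%) identified in the leaf extract were tested against B. cereus ATCC 11778 in nutrient broth at 30 °C. The inoculum was grown 24 h, then subcultured (0.1 mL into 9.9 mL) for 18 h. Optical density was read in a Bioscreen C every 24 h for 72 h against a 10% Tween 80 control.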

The test system of assay [6] is Staphylococcus aureus. The assay can be described thus: Antimicrobial activity against Staphylococcus aureus ATCC 25923 assessed as growth inhibition rate at 1.2 mg/l after 72 hr by spectrophotometry. The conditions noted are these: ATCC 25923, 72 h, read-out: GI. The method in brief:
as §1

Assay [7] concerns Salmonella typhimurium. The assay can be described thus: Antimicrobial activity against Salmonella enterica subsp. enterica serovar Typhimurium ATCC 14028 assessed as growth inhibition rate at 11.64 mg/l after 72 hr by spectrophotometry. To be noted: ATCC 14028, 72 h, read-out: GI. The method in brief:
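Salmonella Typhimurium ATCC 14028 grown in nutrient broth at 30 °C, precultured 24 h, then subcultured 1:100 for 18 h before testing. Single volatile compounds (>95% pure) were added. OD was read every 24 h over 72 h in a Bioscreen C, with 10% Tween 80 as the comparison control.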

Assay [8] relates to Escherichia coli. The assay can be described thus: Antimicrobial activity against Escherichia coli O157:H7 ATCC 43894 assessed as growth inhibition rate at 11.64 mg/l after 72 hr by spectrophotometry. To be noted: O157:H7 ATCC 43894, 72 h, read-out: GI.
Assay [9] concerns Bacillus cereus. The assay can be described thus: Antimicrobial activity against Bacillus cereus ATCC 11778 assessed as growth inhibition rate at 11.64 mg/l after 72 hr by spectrophotometry. To be noted: ATCC 11778, 72 h, read-out: GI. The gist of the method: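 Pure volatile compounds (purity >95%; one at 90%) were tested against B. cereus ATCC 11778. The strain was grown at 30 °C in nutrient broth for 24 h, then subcultured for 18 h. Optical density was read in a Bioscreen C every 24 h for 72 h, with 10% Tween 80 as the control.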

Assay [10] relates to Staphylococcus aureus. The assay can be described thus: Antimicrobial activity against Staphylococcus aureus ATCC 25923 assessed as growth inhibition rate at 11.64 mg/l after 72 hr by spectrophotometry. The conditions noted are these: ATCC 25923, 72 h, read-out: GI.
Assay [11] concerns Vibrio parahaemolyticus. The assay can be described thus: Antimicrobial activity against Vibrio parahaemolyticus ATCC 33844 assessed as growth inhibition rate at 11.64 mg/l after 72 hr by spectrophotometry. The conditions noted are these: ATCC 33844, 72 h, read-out: GI.
For assay [12], the system named is Listeria monocytogenes. The assay can be described thus: Antimicrobial activity against Listeria monocytogenes ATCC 19111 assessed as growth inhibition rate at 11.64 mg/l after 72 hr by spectrophotometry. To be noted: ATCC 19111, 72 h, read-out: GI. The gist of the method: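 L. monocytogenes was grown at 30 °C in tryptic soy broth, subcultured for 18 h, and exposed to pure volatile compounds (>95% purity). Growth was followed by Bioscreen C optical density every 24 h for 72 h against a 10% Tween 80 control.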

Consider `CC=O`, for which the inhibition of growth at 1.2 µg/mL in the assay with Salmonella typhimurium [1] turned out to be 15.4%; in the assay with Vibrio parahaemolyticus [2] it was 11.1%; with Listeria monocytogenes [3], 10%; in the assay with Escherichia coli [4], 5.3%; in the assay with Bacillus cereus [5], 1.2%; with Staphylococcus aureus [6] it was 2.8%.

As for `CC1=C[C@@H]2C(=C(C)CC[C@H]2C(C)C)CC1`, the inhibition of growth at 11.64 µg/mL with Salmonella typhimurium [7] is 4.3%; in the assay with Escherichia coli [8], 9.5%; in the assay with Bacillus cereus [9], 20.3%; with Staphylococcus aureus [10] it was 26.3%; in the assay with Vibrio parahaemolyticus [11], 32.5%; in the assay on Listeria monocytogenes [12], 15.7%.
